Assay results taken from ChEMBL document CHEMBL5236607, “Membrane-Active Cyclic Amphiphilic Peptides: Broad-Spectrum Antibacterial Activity Alone and in Combination with Antibiotics” (J Med Chem, 2022).
Peptide text beside a SMILES is read from it.

Legend:
Type in all cases: functional
Escherichia coli [1] = assay: Synergistic antibacterial activity against Escherichia coli ATCC 25922 incubated for 24 hrs in presence of tetracycline by checkerboard assay
Procedure, shortened: (§1)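 Checkerboard assay in MH broth. Inoculum from an LB overnight culture set to 0.5 McFarland and diluted 1/150. […] Each agent was also titrated alone. Incubation 24 h at 37 °C. FIC = combination MIC/individual MIC; FICI = sum of the FICs. Triplicate.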

Pseudomonas aeruginosa [2] = assay: Synergistic antibacterial activity against Pseudomonas aeruginosa ATCC […] incubated for 24 hrs in presence of levofloxacin by checkerboard assay
Pseudomonas aeruginosa [3] = assay: Synergistic antibacterial activity against Pseudomonas aeruginosa ATCC […] incubated for 24 hrs in presence of Ciprofloxacin by checkerboard assay
Escherichia coli [4] = assay: Synergistic antibacterial activity against Escherichia coli ATCC 25922 incubated for 24 hrs in presence of polymyxin B by checkerboard assay; procedure, shortened: as §1
Klebsiella pneumoniae [5] = assay: Synergistic antibacterial activity against Klebsiella pneumoniae ATCC BAA-1705 incubated for 24 hrs in presence of polymyxin B by checkerboard assay
Pseudomonas aeruginosa [6] = assay: Synergistic antibacterial activity against Pseudomonas aeruginosa ATCC […] assessed as fractional inhibitory concentration incubated for 24 hrs in presence of tetracycline by checkerboard assay
Staphylococcus aureus [7] = assay: Synergistic antibacterial activity against methicillin resistant Staphylococcus aureus ATCC BAA-1556 assessed as fractional inhibitory concentration incubated for 24 hrs in presence of tetracycline by checkerboard assay
Procedure, shortened: (§2)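 Checkerboard assay. Inoculum from an LB overnight culture at 0.5 McFarland, diluted 1/150 in MH media. […] Incubated 37 °C for 24 h. FICI = MIC combination/MIC alone summed over both agents. Triplicate.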

Escherichia coli [8] = assay: Synergistic antibacterial activity against Escherichia coli ATCC 25922 assessed as fractional inhibitory concentration index incubated for 24 hrs in presence of tetracycline by checkerboard assay; procedure, shortened: as §1
Klebsiella pneumoniae [9] = assay: Synergistic antibacterial activity against Klebsiella pneumoniae ATCC BAA-1705 assessed as fractional inhibitory concentration index incubated for 24 hrs in presence of tetracycline by checkerboard assay; procedure, shortened: as §1
Klebsiella pneumoniae [10] = assay: Synergistic antibacterial activity against Klebsiella pneumoniae ATCC BAA-1705 assessed as fractional inhibitory concentration index incubated for 24 hrs in presence of tobramycin by checkerboard assay; procedure, shortened: as §1
Escherichia coli [11] = assay: Synergistic antibacterial activity against Escherichia coli ATCC 25922 assessed as fractional inhibitory concentration index incubated for 24 hrs in presence of clindamycin by checkerboard assay; procedure, shortened: as §1
Klebsiella pneumoniae [12] = assay: Synergistic antibacterial activity against Klebsiella pneumoniae ATCC BAA-1705 fractional inhibitory concentration index incubated for 24 hrs in presence of clindamycin by checkerboard assay; procedure, shortened: as §1
Pseudomonas aeruginosa [13] = assay: Synergistic antibacterial activity against Pseudomonas aeruginosa ATCC […] fractional inhibitory concentration index incubated for 24 hrs in presence of kanamycin by checkerboard assay
Klebsiella pneumoniae [14] = assay: Synergistic antibacterial activity against Klebsiella pneumoniae ATCC BAA-1705 fractional inhibitory concentration index incubated for 24 hrs in presence of kanamycin by checkerboard assay; procedure, shortened: as §1
Escherichia coli [15] = assay: Synergistic antibacterial activity against Escherichia coli ATCC 25922 fractional inhibitory concentration index incubated for 24 hrs in presence of levofloxacin by checkerboard assay; procedure, shortened: as §1
Klebsiella pneumoniae [16] = assay: Synergistic antibacterial activity against Klebsiella pneumoniae ATCC BAA-1705 fractional inhibitory concentration index incubated for 24 hrs in presence of levofloxacin by checkerboard assay; procedure, shortened: as §1
Escherichia coli [17] = assay: Synergistic antibacterial activity against Escherichia coli ATCC 25922 fractional inhibitory concentration index incubated for 24 hrs in presence of polymyxin B by checkerboard assay; procedure, shortened: as §1
Klebsiella pneumoniae [18] = assay: Synergistic antibacterial activity against Klebsiella pneumoniae ATCC BAA-1705 fractional inhibitory concentration index incubated for 24 hrs in presence of metronidazole by checkerboard assay
Pseudomonas aeruginosa [19] = assay: Synergistic antibacterial activity against Pseudomonas aeruginosa ATCC […] fractional inhibitory concentration index incubated for 24 hrs in presence of meropenem by checkerboard assay
Staphylococcus aureus [20] = assay: Synergistic antibacterial activity against methicillin resistant Staphylococcus aureus ATCC BAA-1556 fractional inhibitory concentration index incubated for 24 hrs in presence of vancomycin by checkerboard assay; procedure, shortened: as §2
Pseudomonas aeruginosa [21] = assay: Synergistic antibacterial activity against Pseudomonas aeruginosa ATCC […] fractional inhibitory concentration index incubated for 24 hrs in presence of vancomycin by checkerboard assay
Klebsiella pneumoniae [22] = assay: Synergistic antibacterial activity against Klebsiella pneumoniae ATCC BAA-1705 fractional inhibitory concentration index incubated for 24 hrs in presence of vancomycin by checkerboard assay; procedure, shortened: as §2
Pseudomonas aeruginosa [23] = assay: Synergistic antibacterial activity against Pseudomonas aeruginosa ATCC […] fractional inhibitory concentration index incubated for 24 hrs in presence of daptomycin by checkerboard assay
Klebsiella pneumoniae [24] = assay: Synergistic antibacterial activity against Klebsiella pneumoniae ATCC BAA-1705 fractional inhibitory concentration index incubated for 24 hrs in presence of daptomycin by checkerboard assay; procedure, shortened: as §1
Escherichia coli [25] = assay: Synergistic antibacterial activity against Escherichia coli ATCC 25922 assessed as fractional inhibitory concentration incubated for 24 hrs in presence of tetracycline by checkerboard assay; procedure, shortened: as §1
Klebsiella pneumoniae [26] = assay: Synergistic antibacterial activity against Klebsiella pneumoniae ATCC BAA-1705 assessed as fractional inhibitory concentration incubated for 24 hrs in presence of tetracycline by checkerboard assay; procedure, shortened: as §1
Staphylococcus aureus [27] = assay: Synergistic antibacterial activity against methicillin resistant Staphylococcus aureus ATCC BAA-1556 assessed as fractional inhibitory concentration incubated for 24 hrs in presence of clindamycin by checkerboard assay; procedure, shortened: as §2
Escherichia coli [28] = assay: Synergistic antibacterial activity against Escherichia coli ATCC 25922 fractional inhibitory concentration incubated for 24 hrs in presence of kanamycin by checkerboard assay; procedure, shortened: as §1
Pseudomonas aeruginosa [29] = assay: Synergistic antibacterial activity against Pseudomonas aeruginosa ATCC […] fractional inhibitory concentration incubated for 24 hrs in presence of levofloxacin by checkerboard assay
Klebsiella pneumoniae [30] = assay: Synergistic antibacterial activity against Klebsiella pneumoniae ATCC BAA-1705 fractional inhibitory concentration incubated for 24 hrs in presence of levofloxacin by checkerboard assay; procedure, shortened: as §1
Klebsiella pneumoniae [31] = assay: Synergistic antibacterial activity against Klebsiella pneumoniae ATCC BAA-1705 fractional inhibitory concentration incubated for 24 hrs in presence of polymyxin B by checkerboard assay; procedure, shortened: as §1
Staphylococcus aureus [32] = assay: Synergistic antibacterial activity against methicillin resistant Staphylococcus aureus ATCC BAA-1556 fractional inhibitory concentration incubated for 24 hrs in presence of metronidazole by checkerboard assay; procedure, shortened: as §2
Pseudomonas aeruginosa [33] = assay: Synergistic antibacterial activity against Pseudomonas aeruginosa ATCC […] fractional inhibitory concentration incubated for 24 hrs in presence of metronidazole by checkerboard assay
Klebsiella pneumoniae [34] = assay: Synergistic antibacterial activity against Klebsiella pneumoniae ATCC BAA-1705 fractional inhibitory concentration incubated for 24 hrs in presence of metronidazole by checkerboard assay; procedure, shortened: as §2
Pseudomonas aeruginosa [35] = assay: Synergistic antibacterial activity against Pseudomonas aeruginosa ATCC […] fractional inhibitory concentration incubated for 24 hrs in presence of meropenem by checkerboard assay
Escherichia coli [36] = assay: Synergistic antibacterial activity against Escherichia coli ATCC 25922 fractional inhibitory concentration incubated for 24 hrs in presence of vancomycin by checkerboard assay; procedure, shortened: as §1
Klebsiella pneumoniae [37] = assay: Synergistic antibacterial activity against Klebsiella pneumoniae ATCC BAA-1705 fractional inhibitory concentration incubated for 24 hrs in presence of vancomycin by checkerboard assay; procedure, shortened: as §1

SMILES | MIC (Escherichia coli [1]) [µg/mL] | MIC (Pseudomonas aeruginosa [2]) [µg/mL] | MIC (Pseudomonas aeruginosa [3]) [µg/mL] | MIC (Escherichia coli [4]) [µg/mL] | MIC (Klebsiella pneumoniae [5]) [µg/mL] | FIC (Pseudomonas aeruginosa [6]) | FIC (Staphylococcus aureus [7]) | fractional inhibitory concentration index (FICI) (Escherichia coli [8]) | fractional inhibitory concentration index (FICI) (Klebsiella pneumoniae [9]) | fractional inhibitory concentration index (FICI) (Klebsiella pneumoniae [10]) | fractional inhibitory concentration index (FICI) (Escherichia coli [11]) | fractional inhibitory concentration index (FICI) (Klebsiella pneumoniae [12]) | fractional inhibitory concentration index (FICI) (Pseudomonas aeruginosa [13]) | fractional inhibitory concentration index (FICI) (Klebsiella pneumoniae [14]) | fractional inhibitory concentration index (FICI) (Escherichia coli [15]) | fractional inhibitory concentration index (FICI) (Klebsiella pneumoniae [16]) | fractional inhibitory concentration index (FICI) (Escherichia coli [17]) | fractional inhibitory concentration index (FICI) (Klebsiella pneumoniae [18]) | fractional inhibitory concentration index (FICI) (Pseudomonas aeruginosa [19]) | fractional inhibitory concentration index (FICI) (Staphylococcus aureus [20]) | other results
N=C(N)NCCC[C@@H]1NC(=O)[C@H](CCCNC(=N)N)NC(=O)[C@H](CCCNC(=N)N)NC(=O)[C@H](Cc2c[nH]c3ccccc23)NC(=O)[C@H](Cc2c[nH]c3ccccc23)NC(=O)[C@H](Cc2c[nH]c3ccccc23)NC(=O)[C@H](Cc2c[nH]c3ccccc23)NC(=O)[C@H](CCCNC(=N)N)NC(=O)[C@H](CCCNC(=N)N)NC1=O | 1 | 0.125 | 0.125 | 0.25 | 0.125 | 0.125 | 0.25 | 0.375 | 0.375 | 0.375 | 0.313 | 0.254 | 0.281 | 0.375 | 0.375 | 0.375 | 0.375 | 0.281 | 0.375 | 0.75 | fractional inhibitory concentration index (FICI) (Pseudomonas aeruginosa [21]): 0.313; fractional inhibitory concentration index (FICI) (Klebsiella pneumoniae [22]): 0.563; fractional inhibitory concentration index (FICI) (Pseudomonas aeruginosa [23]): 0.313; fractional inhibitory concentration index (FICI) (Klebsiella pneumoniae [24]): 0.516; FIC (Escherichia coli [25]): 0.125; FIC (Klebsiella pneumoniae [26]): 0.125; FIC (Staphylococcus aureus [27]): 0.249; FIC (Escherichia coli [28]): 0.25; FIC (Pseudomonas aeruginosa [29]): 0.125; FIC (Klebsiella pneumoniae [30]): 0.125; FIC (Klebsiella pneumoniae [31]): 0.125; FIC (Staphylococcus aureus [32]): 0.063; FIC (Pseudomonas aeruginosa [33]): 0.25; FIC (Klebsiella pneumoniae [34]): 0.0313; FIC (Pseudomonas aeruginosa [35]): 0.125; FIC (Escherichia coli [36]): 0.0313; FIC (Klebsiella pneumoniae [37]): 0.0625
N=C(N)NCCC[C@@H]1NC(=O)[C@H](CCCNC(=N)N)NC(=O)[C@H](CCCNC(=N)N)NC(=O)[C@H](CCCNC(=N)N)NC(=O)[C@H](Cc2c[nH]c3ccccc23)NC(=O)[C@H](Cc2c[nH]c3ccccc23)NC(=O)[C@H](Cc2c[nH]c3ccccc23)NC(=O)[C@H](Cc2c[nH]c3ccccc23)NC(=O)[C@H](CCCNC(=N)N)NC(=O)[C@H](CCCNC(=N)N)NC1=O (cyclo(RRRRRRWWWW)) | 0.5 | 0.125 | 0.125 | 0.125 | 0.031 | 0.25 | 0.25 | 0.313 | 0.375 | 0.5 | 0.313 | 0.266 | 0.266 | 0.5 | 0.375 | 0.375 | 0.313 | 0.313 | 0.5 | 0.5 | fractional inhibitory concentration index (FICI) (Pseudomonas aeruginosa [21]): 0.531; fractional inhibitory concentration index (FICI) (Klebsiella pneumoniae [22]): 0.313; fractional inhibitory concentration index (FICI) (Pseudomonas aeruginosa [23]): 0.516; fractional inhibitory concentration index (FICI) (Klebsiella pneumoniae [24]): 0.375; FIC (Escherichia coli [25]): 0.063; FIC (Klebsiella pneumoniae [26]): 0.125; FIC (Staphylococcus aureus [27]): 0.248; FIC (Escherichia coli [28]): 0.125; FIC (Pseudomonas aeruginosa [29]): 0.125; FIC (Klebsiella pneumoniae [30]): 0.125; FIC (Klebsiella pneumoniae [31]): 0.031; FIC (Staphylococcus aureus [32]): 0.063; FIC (Pseudomonas aeruginosa [33]): 0.125; FIC (Klebsiella pneumoniae [34]): 0.063; FIC (Pseudomonas aeruginosa [35]): 0.25; FIC (Escherichia coli [36]): 0.063; FIC (Klebsiella pneumoniae [37]): 0.0625
